One may read the Kd as the constant that tells how readily two partners part at equilibrium.

Assay [1] has as its system Severe acute respiratory syndrome coronavirus 2. Nature of the assay: Binding affinity to N-terminal 6-histidine tagged Severe acute respiratory syndrome coronavirus 2 nucleocapsid protein overexpressed in Escherichia coli BL21 (DE3) assessed as response unit by SPR assay. Summed up: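 Single-concentration binding screen: compounds at 200 μM over a surface carrying >10000 RU NPro. 120 s contact, 180 s dissociation, running buffer with 5% DMSO, solvent correction applied. Running buffer served as negative control.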
(In general: In SPR one partner is held on a chip, and binding of the other changes the refractive index at the surface.)

Assay [2] can be described thus: Binding affinity to N-terminal 6-histidine tagged Severe acute respiratory syndrome coronavirus 2 nucleocapsid protein overexpressed in Escherichia coli BL21 (DE3) assessed as dissociation constant by SPR assay.

As to `CCn1c(=O)c2cc(OC)c(OC)cc2c2cccc(C(=O)O)c21`, in assay [1], the Activity was found to be 33.5 RU.
`CCN1Cc2cc(OC)c(OC)cc2-c2cccc(NC(=O)C(C)C)c21`: in assay [1], the Activity was 11.8 RU.
`CCn1c(=O)c2cc(OC)c(OC)cc2c2cccc(N)c21`: in assay [1], the Activity worked out at 23.1 RU.
On to `CCc1cccc2c1ncc1ccc(OC)cc12`, for which, in assay [1], the Activity stood at 30.7 RU.
Same read-out and setting: for `CCn1c(=O)c2cc(OC)c(OC)cc2c2cccc(NC(=O)CCC(=O)OC)c21` the value was 13.1 RU; for `COc1ccc2c(c1)CN(C)c1c(C)cccc1-2`, 34.9 RU.
For `CCN1Cc2cc(OC)c(OC)cc2-c2cccc(N)c21`, the Activity in assay [1] came to 145 RU.
As to `CCN1Cc2cc(OC)c(OC)cc2-c2cccc(NC(=O)C(F)(F)F)c21`, the Activity in assay [1] worked out at 101 RU.
`CCN1Cc2cc(OC)c(OC)cc2-c2cccc(NC(C)=O)c21`: the Activity in assay [1] amounted to 14.3 RU.
As for `CCc1cccc2c1N(C)Cc1cc(OCc3cc(C)nn3C)c(OCc3cc(C)nn3C)cc1-2`, the Kd in assay [2] worked out at 10.8 µM. The Activity in assay [1] was determined as 211 RU.
`CCN1Cc2cc(OC)c(OC)cc2-c2cccc(NCC(F)(F)F)c21`: the Kd in assay [2] was found to be 10.4 µM. Besides, in assay [1], the Activity stood at 125 RU.
Consider `COc1cc2cnc3c(C)cccc3c2cc1OC`, for which, in assay [1], the Activity was found to be 29.4 RU.
Take `COc1cc2c(cc1OC)-c1cccc(C)c1N(C(=O)C(F)(F)F)C2`: in assay [1], the Activity was determined as 57.5 RU.
For `Cc1cccc2c1N(C)Cc1cc(O)ccc1-2`, the Activity in assay [1] amounted to 35 RU.
The same measure, in the same setting: for `CCC(=O)Nc1cccc2c1N(CC)Cc1cc(OC)c(OC)cc1-2` the value was 10.6 RU.
Regarding `CCc1cccc2c1N(C(=O)CBr)Cc1ccc(OC)cc1-2`, in assay [1], the Activity amounted to 22 RU.
On to `CCn1c(=O)c2cc(OC)c(OC)cc2c2cccc(NC(C)=O)c21`, for which the Activity in assay [1] worked out at 17.7 RU.

For the origin of these results see ChEMBL document CHEMBL5131398, “Novel nucleocapsid protein-targeting phenanthridine inhibitors of SARS-CoV-2” (Eur J Med Chem, 2022).
